Results from ChEMBL document CHEMBL1275390, “Synthesis and discovery of water-soluble microtubule targeting agents that bind to the colchicine site on tubulin and circumvent Pgp mediated resistance” (J Med Chem, 2010).
Calls of active or inactive are those of the source. No cut-off for these calls is given here.

Columns and labels:
SK-OV-3 [1] = experiment: Antiproliferative activity against human SKOV3 cells by sulforhodamine B assay; type: functional, cell-based
How it was run: (§1)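 Antiproliferative read-out by sulforhodamine B assay. HeLa and SK-OV-3 cells were from ATCC; SK-OV-3 MDR-1-6/6 is the Pgp-overexpressing, MDR-1-transduced isogenic partner of the parental line. Each IC50 is the mean of at least 3 independent experiments, with triplicate points in each.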

SK-OV-3 [2] = experiment: Antiproliferative activity against human SKOV3 cells expressing MDR1-6/6 by sulforhodamine B assay; type: functional, cell-based; how it was run: as §1
SK-OV-3 [3] = experiment: Relative resistance, ratio of IC50 for human SKOV3 cells expressing MDR1-6/6 to IC50 for human SKOV3 cells; type: functional
How it was run: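 Relative resistance (Rr) is the SRB-derived IC50 in Pgp-overexpressing, MDR-1-transduced SK-OV-3 MDR-1-6/6 cells divided by the IC50 in parental SK-OV-3 cells.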

HeLa [4] = experiment: Antiproliferative activity against human HeLa cells expressing tubulin 3beta by sulforhodamine B assay; type: functional, cell-based
HeLa [5] = experiment: Relative resistance, ratio of IC50 for human HeLa cells expressing tubulin 3beta to IC50 for human HeLa cells; type: functional
MDA-MB-435 [6] = experiment: Antiproliferative activity against human MDA-MB-435 cells by sulforhodamine B assay; type: functional, cell-based
How it was run: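 SRB assay against cancer cells obtained from ATCC (MDA-MB-435, HeLa). IC50 is the concentration giving 50% inhibition of proliferation, taken as the mean of at least 3 independent experiments, each run in triplicate points.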

HeLa [7] = experiment: Antiproliferative activity against human HeLa cells by sulforhodamine B assay; type: functional, cell-based; how it was run: as §1
CCRF-CEM = experiment: Growth inhibition of human CCRF-CEM cells by sulforhodamine B assay; type: functional
HL-60(TB) = experiment: Growth inhibition of human HL-60(TB) cells by sulforhodamine B assay; type: functional
K562 = experiment: Growth inhibition of human K562 cells by sulforhodamine B assay; type: functional
MOLT-4 = experiment: Growth inhibition of human MOLT4 cells by sulforhodamine B assay; type: functional
SR = experiment: Growth inhibition of human SR cells by sulforhodamine B assay; type: functional
A549 = experiment: Growth inhibition of human A549 cells by sulforhodamine B assay; type: functional
EKVX = experiment: Growth inhibition of human EKVX cells by sulforhodamine B assay; type: functional
HOP-62 = experiment: Growth inhibition of human HOP62 cells by sulforhodamine B assay; type: functional
HOP-92 = experiment: Growth inhibition of human HOP92 cells by sulforhodamine B assay; type: functional
NCI-H226 = experiment: Growth inhibition of human NCI-H226 cells by sulforhodamine B assay; type: functional
NCI-H23 = experiment: Growth inhibition of human NCI-H23 cells by sulforhodamine B assay; type: functional
NCI-H322M = experiment: Growth inhibition of human NCI-H322M cells by sulforhodamine B assay; type: functional
NCI-H460 = experiment: Growth inhibition of human NCI-H460 cells by sulforhodamine B assay; type: functional
NCI-H522 = experiment: Growth inhibition of human NCI-H522 cells by sulforhodamine B assay; type: functional
COLO 205 = experiment: Growth inhibition of human COLO205 cells by sulforhodamine B assay; type: functional
HCC 2998 = experiment: Growth inhibition of human HCC2998 cells by sulforhodamine B assay; type: functional
HCT-15 = experiment: Growth inhibition of human HCT15 cells by sulforhodamine B assay; type: functional
HT-29 = experiment: Growth inhibition of human HT-29 cells by sulforhodamine B assay; type: functional
KM12 = experiment: Growth inhibition of human KM12 cells by sulforhodamine B assay; type: functional
SW-620 = experiment: Growth inhibition of human SW620 cells by sulforhodamine B assay; type: functional
SF-268 = experiment: Growth inhibition of human SF268 cells by sulforhodamine B assay; type: functional
SF-295 = experiment: Growth inhibition of human SF295 cells by sulforhodamine B assay; type: functional
SF-539 = experiment: Growth inhibition of human SF539 cells by sulforhodamine B assay; type: functional
SNB-19 = experiment: Growth inhibition of human SNB19 cells by sulforhodamine B assay; type: functional
SNB-75 = experiment: Growth inhibition of human SNB75 cells by sulforhodamine B assay; type: functional
U-251 = experiment: Growth inhibition of human U251 cells by sulforhodamine B assay; type: functional
LOX IMVI = experiment: Growth inhibition of human LOXIMVI cells by sulforhodamine B assay; type: functional
M14 = experiment: Growth inhibition of human M14 cells by sulforhodamine B assay; type: functional
MDA-MB-435 [8] = experiment: Growth inhibition of human MDA-MB-435 cells by sulforhodamine B assay; type: functional
SK-MEL-2 = experiment: Growth inhibition of human SK-MEL-2 cells by sulforhodamine B assay; type: functional
SK-MEL-28 = experiment: Growth inhibition of human SK-MEL-28 cells by sulforhodamine B assay; type: functional
SK-MEL-5 = experiment: Growth inhibition of human SK-MEL-5 cells by sulforhodamine B assay; type: functional
UACC-62 = experiment: Growth inhibition of human UACC62 cells by sulforhodamine B assay; type: functional
IGROV-1 = experiment: Growth inhibition of human IGROV1 cells by sulforhodamine B assay; type: functional
OVCAR-3 = experiment: Growth inhibition of human OVCAR-3 cells by sulforhodamine B assay; type: functional
OVCAR-4 = experiment: Growth inhibition of human OVCAR4 cells by sulforhodamine B assay; type: functional
OVCAR-5 = experiment: Growth inhibition of human OVCAR5 cells by sulforhodamine B assay; type: functional
OVCAR-8 = experiment: Growth inhibition of human OVCAR8 cells by sulforhodamine B assay; type: functional
NCI/ADR-RES = experiment: Growth inhibition of human NCI/ADR-RES cells by sulforhodamine B assay; type: functional
SK-OV-3 [9] = experiment: Growth inhibition of human SKOV3 cells by sulforhodamine B assay; type: functional
786-0 = experiment: Growth inhibition of human 786-0 cells by sulforhodamine B assay; type: functional
A498 = experiment: Growth inhibition of human A498 cells by sulforhodamine B assay; type: functional
ACHN = experiment: Growth inhibition of human ACHN cells by sulforhodamine B assay; type: functional
RXF 393 = experiment: Growth inhibition of human RXF393 cells by sulforhodamine B assay; type: functional
SN12C = experiment: Growth inhibition of human SN12C cells by sulforhodamine B assay; type: functional
TK-10 = experiment: Growth inhibition of human TK10 cells by sulforhodamine B assay; type: functional
UO-31 = experiment: Growth inhibition of human UO31 cells by sulforhodamine B assay; type: functional
PC-3 = experiment: Growth inhibition of human PC3 cells by sulforhodamine B assay; type: functional
DU-145 = experiment: Growth inhibition of human DU145 cells by sulforhodamine B assay; type: functional
MCF7 = experiment: Growth inhibition of human MCF7 cells by sulforhodamine B assay; type: functional
MDA-MB-231 = experiment: Growth inhibition of human MDA-MB-231 cells by sulforhodamine B assay; type: functional
[10] = Growth inhibition of human Hs 578T cells by sulforhodamine B assay; type: functional
MDA-MB-468 = experiment: Growth inhibition of human MDA-MB-468 cells by sulforhodamine B assay; type: functional
MDA-MB-435 [11] = experiment: Cell cycle arrest in human MDA-MB-435 cells assessed as formation of aberrant mitotic spindles at 850 nM after 24 hrs using propidium iodide staining by flow cytometry; type: functional, cell-based
MDA-MB-435 [12] = experiment: Cell cycle arrest in human MDA-MB-435 cells assessed as mitotic accumulation at 850 nM after 24 hrs using propidium iodide staining by flow cytometry; type: functional, cell-based
How it was run: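 Cells were then harvested, stained with Krishan's reagent (propidium iodide) and analysed by flow cytometry. Data are plotted as propidium iodide intensity versus number of events.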

Bos taurus = species on record: Bos taurus; experiment: Displacement of [3H]colchicine from bovine brain tubulin at 5 uM after 10 mins

## COc1cc2c(cc1O)CC[C@@H]1[C@@H]2CC[C@]2(C)[C@@H](O)CC[C@@H]12 [2-METHOXYESTRADIOL]
SK-OV-3 [1]
  IC50: 867 nM
SK-OV-3 [2]
  IC50: 2270 nM
SK-OV-3 [3]
  Ratio: 2.6
HeLa [4]
  IC50: 586 nM
HeLa [5]
  Ratio: 1

## COc1ccc(Nc2nc(C)nc3c2CC(C)C3)cc1 (racemic)
MDA-MB-435 [6]
  IC50: > 10000 nM

## COc1ccc(/C=C\c2cc(OC)c(OC)c(OC)c2)cc1OP(=O)(O)O [FOSBRETABULIN]
SK-OV-3 [1]
  IC50: 4.5 nM
SK-OV-3 [2]
  IC50: 6.6 nM
SK-OV-3 [3]
  Ratio: 1.5
HeLa [7]
  IC50: 4.7 nM
HeLa [4]
  IC50: 5.7 nM
HeLa [5]
  Ratio: 1.2

## COc1ccc(N(C)c2nc(C)nc3[nH]ccc23)cc1
CCRF-CEM
  GI50: 315 nM
HL-60(TB)
  GI50: 190 nM
K562
  GI50: 179 nM
MOLT-4
  GI50: 503 nM
SR
  GI50: 87.6 nM
A549
  GI50: 723 nM
EKVX
  GI50: 875 nM
HOP-62
  GI50: 291 nM
HOP-92
  GI50: 4800 nM
NCI-H226
  GI50: 623 nM
NCI-H23
  GI50: 438 nM
NCI-H322M
  GI50: 428 nM
NCI-H460
  GI50: 351 nM
NCI-H522
  GI50: 40.2 nM
COLO 205
  GI50: 243 nM
HCC 2998
  GI50: 271 nM
HCT-15
  GI50: 275 nM
HT-29
  GI50: 279 nM
KM12
  GI50: 181 nM
SW-620
  GI50: 246 nM
SF-268
  GI50: 449 nM
SF-295
  GI50: 269 nM
SF-539
  GI50: 288 nM
SNB-19
  GI50: 612 nM
SNB-75
  GI50: 185 nM
U-251
  GI50: 440 nM
LOX IMVI
  GI50: 407 nM
M14
  GI50: 218 nM
MDA-MB-435 [8]
  GI50: 44.2 nM
SK-MEL-2
  GI50: 251 nM
SK-MEL-28
  GI50: 603 nM
SK-MEL-5
  GI50: 177 nM
UACC-62
  GI50: 625 nM
IGROV-1
  GI50: 340 nM
OVCAR-3
  GI50: 192 nM
OVCAR-4
  GI50: 7730 nM
OVCAR-5
  GI50: 1670 nM
OVCAR-8
  GI50: 639 nM
NCI/ADR-RES
  GI50: 164 nM
SK-OV-3 [9]
  GI50: 248 nM
786-0
  GI50: 433 nM
A498
  GI50: 198 nM
ACHN
  GI50: 556 nM
RXF 393
  GI50: 226 nM
SN12C
  GI50: 854 nM
TK-10
  GI50: 390 nM
UO-31
  GI50: 307 nM
PC-3
  GI50: 509 nM
DU-145
  GI50: 269 nM
MCF7
  GI50: 314 nM
MDA-MB-231
  GI50: 1260 nM
[10]
  GI50: 249 nM
MDA-MB-468
  GI50: 208 nM
MDA-MB-435 [11]
  Activity: Active
MDA-MB-435 [12]
  Activity: Active
SK-OV-3 [1]
  IC50: 278 nM
SK-OV-3 [2]
  IC50: 435 nM
HeLa [7]
  IC50: 270 nM
HeLa [4]
  IC50: 186 nM
Bos taurus
  inhibition: 70%

## COc1ccc(Nc2[nH]c(C)nc3nccc2-3)cc1
MDA-MB-435 [6]
  IC50: > 10000 nM
